What was measured:
Acetylcholinesterase = Acetylcholinesterase (Electrophorus electricus, UniProt O42275); assay: (§1) Inhibition of electric eel acetylcholinesterase using acetylthiocholine iodide as substrate preincubated for 10 mins before substrate addition after 15 mins by Ellman's method
Cholinesterase = Cholinesterase (Homo sapiens, UniProt P06276); assay: Inhibition of human BChE using butyrylthiocholine iodide as substrate preincubated for 10 mins before substrate addition after 15 mins by Ellman's method; design: concentration or dose not given beside the values
[1] = target: Acetylcholinesterase (Electrophorus electricus) (UniProt O42275); assay: as §1; design: concentration or dose not given beside the values
NCI-H157 [2] = assay: Antiproliferative activity against human NCI-H157 cells at 100 uM after 48 hrs by SRB assay; type: functional
Summary of the method: (§2)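 H157 lung carcinoma cells were seeded at 10⁴ cells per well in 96-well plates and grown 24 h at 37 °C in 5% CO₂ to a monolayer. Compounds were added at […]. Cells were fixed, stained with 0.4% w/v sulforhodamine B in 1% acetic acid for 30 min at room temperature, rinsed in acetic acid, and the dye dissolved in 10 mM Tris base for 10 min.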

NCI-H157 [3] = assay: Antiproliferative activity against human NCI-H157 cells at 1 uM after 48 hrs by SRB assay; type: functional; summary of the method: as §2

Chain of Acetylcholinesterase (Electrophorus electricus) (O42275 24-633 limits assumed): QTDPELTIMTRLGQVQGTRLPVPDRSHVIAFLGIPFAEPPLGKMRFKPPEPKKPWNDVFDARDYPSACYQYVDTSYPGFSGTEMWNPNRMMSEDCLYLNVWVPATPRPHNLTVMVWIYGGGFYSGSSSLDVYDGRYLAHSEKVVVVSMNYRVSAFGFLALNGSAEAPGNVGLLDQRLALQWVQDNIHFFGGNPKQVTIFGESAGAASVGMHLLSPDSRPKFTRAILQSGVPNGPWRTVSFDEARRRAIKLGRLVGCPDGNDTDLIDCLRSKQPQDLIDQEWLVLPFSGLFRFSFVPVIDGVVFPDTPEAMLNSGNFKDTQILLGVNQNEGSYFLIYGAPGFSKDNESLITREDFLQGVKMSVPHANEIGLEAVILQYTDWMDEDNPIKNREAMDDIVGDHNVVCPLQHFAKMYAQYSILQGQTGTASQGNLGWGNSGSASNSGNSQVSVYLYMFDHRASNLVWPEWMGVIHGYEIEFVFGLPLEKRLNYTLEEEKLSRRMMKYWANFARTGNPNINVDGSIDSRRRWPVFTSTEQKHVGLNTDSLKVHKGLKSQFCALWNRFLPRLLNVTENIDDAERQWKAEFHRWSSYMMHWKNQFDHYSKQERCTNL
Chain of Acetylcholinesterase (O42275 whole entry): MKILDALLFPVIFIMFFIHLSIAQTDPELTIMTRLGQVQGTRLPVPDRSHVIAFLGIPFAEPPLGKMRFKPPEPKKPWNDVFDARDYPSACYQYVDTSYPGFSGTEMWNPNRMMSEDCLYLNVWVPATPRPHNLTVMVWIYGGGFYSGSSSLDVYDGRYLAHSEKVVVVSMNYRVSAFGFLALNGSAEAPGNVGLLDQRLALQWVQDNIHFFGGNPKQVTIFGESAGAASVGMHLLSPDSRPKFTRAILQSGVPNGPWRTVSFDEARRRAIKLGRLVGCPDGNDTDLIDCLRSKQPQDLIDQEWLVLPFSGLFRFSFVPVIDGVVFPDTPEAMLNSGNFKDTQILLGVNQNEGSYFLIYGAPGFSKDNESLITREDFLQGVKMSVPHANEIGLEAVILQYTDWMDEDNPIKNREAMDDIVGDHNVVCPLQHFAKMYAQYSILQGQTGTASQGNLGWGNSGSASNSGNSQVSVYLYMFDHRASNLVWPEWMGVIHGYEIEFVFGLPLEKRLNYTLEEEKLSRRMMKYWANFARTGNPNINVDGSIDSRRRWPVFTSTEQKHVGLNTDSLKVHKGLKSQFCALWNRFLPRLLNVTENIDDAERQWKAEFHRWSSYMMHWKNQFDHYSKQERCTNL
Chain of Cholinesterase (P06276 whole entry): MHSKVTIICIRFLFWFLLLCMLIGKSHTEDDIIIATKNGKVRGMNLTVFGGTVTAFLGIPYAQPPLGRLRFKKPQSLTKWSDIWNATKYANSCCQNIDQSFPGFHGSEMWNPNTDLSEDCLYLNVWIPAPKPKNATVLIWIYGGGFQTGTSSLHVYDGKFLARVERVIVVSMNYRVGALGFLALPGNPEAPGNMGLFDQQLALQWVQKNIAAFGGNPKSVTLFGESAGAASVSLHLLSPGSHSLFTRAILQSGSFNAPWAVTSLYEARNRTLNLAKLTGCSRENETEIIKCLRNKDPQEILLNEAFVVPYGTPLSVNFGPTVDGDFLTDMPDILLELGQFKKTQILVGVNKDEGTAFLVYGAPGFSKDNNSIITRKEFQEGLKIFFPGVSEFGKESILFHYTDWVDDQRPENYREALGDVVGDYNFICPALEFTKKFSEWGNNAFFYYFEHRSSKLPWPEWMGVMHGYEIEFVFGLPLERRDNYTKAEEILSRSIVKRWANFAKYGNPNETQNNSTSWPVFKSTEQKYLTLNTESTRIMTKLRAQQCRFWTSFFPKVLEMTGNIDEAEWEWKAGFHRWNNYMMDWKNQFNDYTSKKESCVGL

| SMILES | IC50 (Acetylcholinesterase) [µM] | inhibition (Cholinesterase) [%] | inhibition [1] [%] | other results |
| --- | --- | --- | --- | --- |
| COc1cc(/C=C/C(=O)Nc2cc(OC)c(OC)c(OC)c2)ccc1OCc1ccccc1 | 12.6 | 32.8 |  |  |
| COc1cc(NC(=O)/C=C/c2ccc(O)c(O)c2)cc(OC)c1OC |  | 34.6 | 36.4 |  |
| COc1cc(NC(=O)/C=C/c2ccc(O)cc2O)cc(OC)c1OC |  | 18.2 | 36.6 |  |
| COc1cccc(/C=C/C(=O)Nc2cc(OC)c(OC)c(OC)c2)c1O | 6.22 |  |  | IC50 (Cholinesterase): 5.19 µM |
| COc1cc(NC(=O)/C=C/c2cccc(O)c2O)cc(OC)c1OC |  | 41.2 | 31.2 |  |
| COc1cc(NC(=O)/C=C/c2ccc(OC(C)=O)cc2)cc(OC)c1OC |  | 37.4 | 36.5 |  |
| COc1cc(NC(=O)/C=C/c2c(Cl)cccc2[N+](=O)[O-])cc(OC)c1OC |  |  | 34.2 |  |
| CC[C@]1(O)C[C@H]2CN(CCc3c([nH]c4ccccc34)[C@@](C(=O)OC)(c3cc4c(cc3OC)N(C=O)[C@H]3[C@@](O)(C(=O)OC)[C@H](OC(C)=O)[C@]5(CC)C=CCN6CC[C@]43[C@@H]65)C2)C1 [VINCRISTINE] |  |  |  | Activity (NCI-H157 [2]): 46% |
| COc1cc(NC(=O)/C=C/c2ccc(OCc3ccccc3)cc2)cc(OC)c1OC | 3.72 | 33.5 |  |  |
| COc1cc(NC(=O)/C=C/c2c(O)cccc2[N+](=O)[O-])cc(OC)c1OC | 12.8 | 35.4 |  |  |
| COc1cccc(/C=C/C(=O)Nc2cc(OC)c(OC)c(OC)c2)c1 | 12.9 | 41.8 |  |  |
| COc1ccc(/C=C/C(=O)Nc2cc(OC)c(OC)c(OC)c2)cc1O | 4.22 |  |  | IC50 (Cholinesterase): 7.65 µM |
| COc1cc(NC(=O)/C=C/c2ccc(Cl)cc2)cc(OC)c1OC | 31.2 | 25.7 |  |  |
| C=CCOc1ccccc1/C=C/C(=O)Nc1cc(OC)c(OC)c(OC)c1 | 1.41 | 24.8 |  |  |
| COc1cc(NC(=O)/C=C/c2cccc([N+](=O)[O-])c2)cc(OC)c1OC | 3.24 | 26.2 |  |  |
| C=CCOc1ccc(/C=C/C(=O)Nc2cc(OC)c(OC)c(OC)c2)cc1 |  | 32.6 | 33.6 |  |
| COc1cc(/C=C/C(=O)Nc2cc(OC)c(OC)c(OC)c2)ccc1OC(C)=O | 4.98 | 31.1 |  |  |
| COc1cc(NC(=O)/C=C/c2cc(O)ccc2O)cc(OC)c1OC |  | 36.2 | 30.3 | Activity (NCI-H157 [3]): 60% |
| COc1cc(NC(=O)/C=C/c2ccc(NOC(C)=O)cc2)cc(OC)c1OC | 12.5 |  |  | IC50 (Cholinesterase): 3.85 µM |
| CN(C)C(=O)Oc1cccc([N+](C)(C)C)c1 [NEOSTIGMINE] | 22 |  |  | IC50 (Cholinesterase): 49.1 µM |
| COc1cc(NC(=O)/C=C/c2cccc(OC(C)=O)c2)cc(OC)c1OC |  |  | 29.2 | IC50 (Cholinesterase): 1.25 µM |
| COc1cc(NC(=O)/C=C/c2c(F)cccc2Cl)cc(OC)c1OC |  |  | 34.1 | IC50 (Cholinesterase): 1.32 µM; Activity (NCI-H157 [3]): 66% |
| COc1ccc(/C=C/C(=O)Nc2cc(OC)c(OC)c(OC)c2)cc1OCc1ccccc1 | 6.02 | 31.1 |  | Activity (NCI-H157 [3]): 61% |
| COc1ccc(/C=C/C(=O)Nc2cc(OC)c(OC)c(OC)c2)cc1[N+](=O)[O-] | 6.69 | 28.1 |  | Activity (NCI-H157 [3]): 66% |
| COc1cc(NC(=O)/C=C/c2ccccc2OCc2ccccc2)cc(OC)c1OC | 0.29 | 32.1 |  |  |
| COc1cc(NC(=O)/C=C/c2ccc(OCc3ccccc3)cc2O)cc(OC)c1OC | 1.59 | 27.2 |  |  |
| COc1cc(NC(=O)/C=C/c2cccc(OCc3ccccc3)c2)cc(OC)c1OC | 6.52 |  |  | IC50 (Cholinesterase): 3.93 µM |
